From ChEMBL document CHEMBL3272347, “Adamantanamine derivatives. Antimicrobial activities of certain Mannich bases” (1976)
≈ marks a conversion by molar mass, not a printed value.

What was measured:
Format in all cases: functional
[1] = tested on: Mycolicibacterium phlei; experiment: Antimicrobial activity against Mycobacterium phlei ATCC 356 assessed as zone of inhibition after 48 hrs at 0.5 mg/0.1 ml by agar diffusion method
How it was run: (§1)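 Mycobacterium disk diffusion on MDTM agar. Each disk (12.7 mm) got 0.1 ml of Me2SO solution, was air-stood 30 min, then was placed four per seeded plate. Plates were incubated at 37° for 48 hr. Zone diameter was measured by caliper to 0.1 mm. Results averaged 2–4 replicate disks and ≥2 independent-day experiments.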

[2] = tested on: Staphylococcus aureus; experiment: Antimicrobial activity against Staphylococcus aureus by tube dilution method
How it was run: (§2)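 MIC was found by tube dilution, with Me2SO as carrier solvent diluted in the tubes. For M. smegmatis, separate determinations were made in MDTM broth and in MDTM agar.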

[3] = tested on: Escherichia coli; experiment: Antimicrobial activity against Escherichia coli ATCC 11303 assessed as zone of inhibition after 24 hrs at 0.5 mg/0.1 ml by agar diffusion method
How it was run: (§3)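 Bacteria were tested on seeded agar plates with 12.7-mm disks, each loaded with 0.1 ml of compound in Me2SO (stock used directly or Me2SO-diluted). Disks were held 30 min on a wire screen before placement, four per plate. Incubation was 37°, 24 hr. Inhibition zones were measured by caliper to the nearest 0.1 mm. Replicates were 2–4 per dilution over at least two separate days, averaged.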

[4] = tested on: Escherichia coli; experiment: Antimicrobial activity against Escherichia coli ATCC 10586 assessed as zone of inhibition after 24 hrs at 1 mg/0.1 ml by agar diffusion method; how it was run: as §3
[5] = tested on: Staphylococcus aureus; experiment: Antimicrobial activity against Staphylococcus aureus ATCC 10001 assessed as zone of inhibition after 24 hrs at 1 mg/0.1 ml by agar diffusion method; how it was run: as §3
[6] = tested on: Escherichia coli; experiment: Antimicrobial activity against Escherichia coli by tube dilution method; how it was run: as §2
[7] = tested on: Aspergillus niger; experiment: Antimicrobial activity against Aspergillus niger OU S-23 assessed as zone of inhibition after 48 hrs at 4 mg/0.1 ml by agar diffusion method
How it was run: (§4)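 Disk agar diffusion on SDA. Compound in Me2SO stock, used neat or diluted in Me2SO, was loaded at 0.1 ml per 12.7-mm disk. Disks stood 30 min on mesh, then went four per seeded plate. Plates ran at 37° for 48 hr (A. niger) or 24 hr (C. albicans). Zones were read by caliper to 0.1 mm. There were 2–4 replicate disks per dilution and ≥2 experiments on separate days with same-day stocks; results were averaged.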

[8] = tested on: Mycolicibacterium smegmatis; experiment: Antimicrobial activity against Mycobacterium smegmatis OU 10049 assessed as zone of inhibition after 48 hrs at 0.5 mg/0.1 ml by agar diffusion method; how it was run: as §1
[9] = tested on: Staphylococcus aureus; experiment: Antimicrobial activity against Staphylococcus aureus ATCC 10014 assessed as zone of inhibition after 24 hrs at 1 mg/0.1 ml by agar diffusion method; how it was run: as §3
[10] = tested on: Pseudomonas aeruginosa; experiment: Antimicrobial activity against Pseudomonas aeruginosa OU 10048 assessed as zone of inhibition after 24 hrs at 4 mg/0.1 ml by agar diffusion method; how it was run: as §3
[11] = tested on: Escherichia coli; experiment: Antimicrobial activity against Escherichia coli ATCC 8739 assessed as zone of inhibition after 24 hrs at 1 mg/0.1 ml by agar diffusion method; how it was run: as §3
[12] = tested on: Candida albicans; experiment: Antimicrobial activity against Candida albicans CDC MI-023 assessed as zone of inhibition after 24 hrs at 0.5 mg/0.1 ml by agar diffusion method; how it was run: as §4
[13] = tested on: Mycolicibacterium smegmatis; experiment: Antimicrobial activity against Mycobacterium smegmatis by tube dilution method; how it was run: as §2
[14] = tested on: Staphylococcus aureus; experiment: Antimicrobial activity against Staphylococcus aureus ATCC 10001 assessed as zone of inhibition after 24 hrs at 0.1 mg/0.1 ml by agar diffusion method; how it was run: as §3
[15] = tested on: Staphylococcus aureus; experiment: Antimicrobial activity against Staphylococcus aureus ATCC 10014 assessed as zone of inhibition after 24 hrs at 0.1 mg/0.1 ml by agar diffusion method; how it was run: as §3
[16] = tested on: Candida albicans; experiment: Antimicrobial activity against Candida albicans CDC MI-023 assessed as zone of inhibition after 24 hrs at 0.1 mg/0.1 ml by agar diffusion method; how it was run: as §4
[17] = tested on: Mycolicibacterium phlei; experiment: Antimicrobial activity against Mycobacterium phlei ATCC 356 assessed as zone of inhibition after 48 hrs at 0.25 mg/0.1 ml by agar diffusion method; how it was run: as §1
[18] = tested on: Mycolicibacterium smegmatis; experiment: Antimicrobial activity against Mycobacterium smegmatis OU 10049 assessed as zone of inhibition after 48 hrs at 0.25 mg/0.1 ml by agar diffusion method; how it was run: as §1
[19] = tested on: Escherichia coli; experiment: Antimicrobial activity against Escherichia coli ATCC 11303 assessed as zone of inhibition after 24 hrs at 0.1 mg/0.1 ml by agar diffusion method; how it was run: as §3
[20] = tested on: Escherichia coli; experiment: Antimicrobial activity against Escherichia coli ATCC 8739 assessed as zone of inhibition after 24 hrs at 0.5 mg/0.1 ml by agar diffusion method; how it was run: as §3
[21] = tested on: Staphylococcus aureus; experiment: Antimicrobial activity against Staphylococcus aureus ATCC 10014 assessed as zone of inhibition after 24 hrs at 0.05 mg/0.1 ml by agar diffusion method; how it was run: as §3
[22] = tested on: Staphylococcus aureus; experiment: Antimicrobial activity against Staphylococcus aureus ATCC 10001 assessed as zone of inhibition after 24 hrs at 0.05 mg/0.1 ml by agar diffusion method; how it was run: as §3
[23] = tested on: Aspergillus niger; experiment: Antimicrobial activity against Aspergillus niger OU S-23 assessed as zone of inhibition after 48 hrs at 2 mg/0.1 ml by agar diffusion method; how it was run: as §4
[24] = tested on: Escherichia coli; experiment: Antimicrobial activity against Escherichia coli ATCC 10586 assessed as zone of inhibition after 24 hrs at 0.25 mg/0.1 ml by agar diffusion method; how it was run: as §3
[25] = tested on: Escherichia coli; experiment: Antimicrobial activity against Escherichia coli ATCC 8739 assessed as zone of inhibition after 24 hrs at 4 mg/0.1 ml by agar diffusion method; how it was run: as §3
[26] = tested on: Escherichia coli; experiment: Antimicrobial activity against Escherichia coli ATCC 10586 assessed as zone of inhibition after 24 hrs at 2 mg/0.1 ml by agar diffusion method; how it was run: as §3
[27] = tested on: Candida albicans; experiment: Antimicrobial activity against Candida albicans CDC MI-023 assessed as zone of inhibition after 24 hrs at 2 mg/0.1 ml by agar diffusion method; how it was run: as §4
[28] = tested on: Mycolicibacterium phlei; experiment: Antimicrobial activity against Mycobacterium phlei ATCC 356 assessed as zone of inhibition after 48 hrs at 0.1 mg/0.1 ml by agar diffusion method; how it was run: as §1
[29] = tested on: Escherichia coli; experiment: Antimicrobial activity against Escherichia coli ATCC 11303 assessed as zone of inhibition after 24 hrs at 2 mg/0.1 ml by agar diffusion method; how it was run: as §3
[30] = tested on: Staphylococcus aureus; experiment: Antimicrobial activity against Staphylococcus aureus ATCC 10014 assessed as zone of inhibition after 24 hrs at 0.25 mg/0.1 ml by agar diffusion method; how it was run: as §3
[31] = tested on: Staphylococcus aureus; experiment: Antimicrobial activity against Staphylococcus aureus ATCC 10001 assessed as zone of inhibition after 24 hrs at 0.25 mg/0.1 ml by agar diffusion method; how it was run: as §3
[32] = tested on: Mycolicibacterium smegmatis; experiment: Antimicrobial activity against Mycobacterium smegmatis OU 10049 assessed as zone of inhibition after 48 hrs at 0.1 mg/0.1 ml by agar diffusion method; how it was run: as §1
[33] = tested on: Escherichia coli; experiment: Antimicrobial activity against Escherichia coli ATCC 10586 assessed as zone of inhibition after 24 hrs at 0.5 mg/0.1 ml by agar diffusion method; how it was run: as §3
[34] = tested on: Pseudomonas aeruginosa; experiment: Antimicrobial activity against Pseudomonas aeruginosa OU 10048 assessed as zone of inhibition after 24 hrs at 0.5 mg/0.1 ml by agar diffusion method; how it was run: as §3
[35] = tested on: Aspergillus niger; experiment: Antimicrobial activity against Aspergillus niger OU S-23 assessed as zone of inhibition after 48 hrs at 0.25 mg/0.1 ml by agar diffusion method; how it was run: as §4
[36] = tested on: Escherichia coli; experiment: Antimicrobial activity against Escherichia coli ATCC 8739 assessed as zone of inhibition after 24 hrs at 2 mg/0.1 ml by agar diffusion method; how it was run: as §3
[37] = tested on: Escherichia coli; experiment: Antimicrobial activity against Escherichia coli ATCC 11303 assessed as zone of inhibition after 24 hrs at 1 mg/0.1 ml by agar diffusion method; how it was run: as §3
[38] = tested on: Mycolicibacterium smegmatis; experiment: Antimicrobial activity against Mycobacterium smegmatis OU 10049 assessed as zone of inhibition after 48 hrs at 1 mg/0.1 ml by agar diffusion method; how it was run: as §1
[39] = tested on: Staphylococcus aureus; experiment: Antimicrobial activity against Staphylococcus aureus ATCC 10014 assessed as zone of inhibition after 24 hrs at 0.5 mg/0.1 ml by agar diffusion method; how it was run: as §3
[40] = tested on: Candida albicans; experiment: Antimicrobial activity against Candida albicans CDC MI-023 assessed as zone of inhibition after 24 hrs at 4 mg/0.1 ml by agar diffusion method; how it was run: as §4
[41] = tested on: Staphylococcus aureus; experiment: Antimicrobial activity against Staphylococcus aureus ATCC 10001 assessed as zone of inhibition after 24 hrs at 0.5 mg/0.1 ml by agar diffusion method; how it was run: as §3

SMILES | inhibition zone (IZ) [1] [mm] | MIC [2] [µg/mL] | inhibition zone (IZ) [3] [mm] | inhibition zone (IZ) [4] [mm] | MIC [6] [µg/mL] | inhibition zone (IZ) [7] [mm] | inhibition zone (IZ) [8] [mm] | inhibition zone (IZ) [10] [mm] | inhibition zone (IZ) [12] [mm] | MIC [13] [µg/mL] | inhibition zone (IZ) [14] [mm] | inhibition zone (IZ) [15] [mm] | inhibition zone (IZ) [17] [mm] | inhibition zone (IZ) [18] [mm] | inhibition zone (IZ) [23] [mm] | inhibition zone (IZ) [26] [mm] | inhibition zone (IZ) [36] [mm] | further results
Cl.O=C(CCNC12CC3CC(CC(C3)C1)C2)c1ccc(F)cc1 | 17.7 | 500 | 17.6 | 16.5 | 1000 | 15 | 15.3 | 15 | 16.6 | 250 |  |  |  |  |  |  |  | inhibition zone (IZ) [5]: 19.1 mm; inhibition zone (IZ) [9]: 16.6 mm; inhibition zone (IZ) [11]: 16.7 mm
Cl.O=C(CCNC12CC3CC(CC(C3)C1)C2)c1cccc(Br)c1 |  | 125 | 17.5 | 17.4 | 500 | 16.8 |  | 15 |  | 125 | 18.7 | 17.5 | 20 | 17.6 |  |  |  | inhibition zone (IZ) [16]: 15.3 mm; inhibition zone (IZ) [11]: 18.2 mm
Cl.O=C(CCNC12CC3CC(CC(C3)C1)C2)c1ccc(Br)cc1 |  | 125 |  |  | 500 |  |  | <15 |  | 125 |  |  | 19.2 | 17 | 19 |  |  | inhibition zone (IZ) [19]: 15.6 mm; inhibition zone (IZ) [20]: 17.8 mm; inhibition zone (IZ) [21]: 17 mm; inhibition zone (IZ) [22]: 16.6 mm; inhibition zone (IZ) [16]: 15.1 mm; inhibition zone (IZ) [24]: 15.3 mm
Oc1ccc(-c2ccccc2)cc1CNC12CC3CC(CC(C3)C1)C2 |  |  |  |  |  | <15 |  | 15 |  | 62.5 (≈ 187 µM) |  |  |  |  |  | 15 |  | inhibition zone (IZ) [25]: 15.6 mm; inhibition zone (IZ) [27]: 15.8 mm; inhibition zone (IZ) [28]: 18.9 mm; inhibition zone (IZ) [29]: 15.1 mm; inhibition zone (IZ) [30]: 16.8 mm; inhibition zone (IZ) [31]: 17.3 mm; inhibition zone (IZ) [32]: 18.7 mm
Oc1ccc(/N=N/c2ccccc2)cc1CNC12CC3CC(CC(C3)C1)C2 | <15 |  | <15 |  |  |  | 15.5 |  | <15 |  |  |  |  |  |  |  |  | inhibition zone (IZ) [33]: 15 mm; inhibition zone (IZ) [34]: 15 mm; inhibition zone (IZ) [20]: 15 mm; inhibition zone (IZ) [35]: 15 mm; inhibition zone (IZ) [30]: 15.4 mm; inhibition zone (IZ) [31]: <15 mm
Cl.O=C(CCNC12CC3CC(CC(C3)C1)C2)c1ccc([N+](=O)[O-])cc1 |  | 125 |  | 15.3 | 500 |  |  | <14 | 16.4 | 500 | 16 | 15.8 | 19.4 | 17.4 | 15.2 |  | 16.5 | inhibition zone (IZ) [37]: 16.5 mm
Cl.O=C(CCNC12CC3CC(CC(C3)C1)C2)c1ccc(O)cc1 | 16.3 |  |  |  |  | 15 |  | 15 |  |  |  |  |  |  |  | 16 | 16 | inhibition zone (IZ) [38]: 19 mm; inhibition zone (IZ) [29]: 17.2 mm; inhibition zone (IZ) [39]: 15.3 mm; inhibition zone (IZ) [40]: 15.4 mm; inhibition zone (IZ) [41]: 15.6 mm
Cl.O=C(CCNC12CC3CC(CC(C3)C1)C2)c1cccc([N+](=O)[O-])c1 | 19.1 |  |  |  |  |  | 16.6 | 15 |  |  | 15.4 | 15.7 |  |  | 15 | 16.8 | 16.3 | inhibition zone (IZ) [37]: 15.5 mm; inhibition zone (IZ) [27]: 16.2 mm
